The series can be described thus: Toxicity liver stage against HepG2, at 10uM. Type of series: cell-based. On the set-up: test concentration 10 uM, cell line HepG2-A16-CD81EGFP. The settings on record: human, HepG2-A16-CD81EGFP cells; read-out: INHIBITION
The essentials:
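Uninfected HepG2-A16-CD81EGFP cells, 3 × 10^3 per well, 1536-well, plated on prespotted compound at 10 μM final, parasite-free screening media added to match infected plates; puromycin 10 μM positive, DMSO 0.5% negative; run in parallel with 48 h PbLuc assay at 37 °C, 5% CO2; viability by CellTiter-Glo luminescence, normalized to controls.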
In the case of `Cn1c(CC(=O)O)c(Sc2ccccc2)c2ccccc21`, the cytotoxicity at 10 µM was found to be 4.35%.

For the compound `COc1cccc(CNc2c(O)c(=O)c2=O)c1`, the cytotoxicity at 10 µM amounted to 5.78%.

Regarding `COc1ccc(C)cc1NC(=O)Nc1cnc(O)nc1O`, the cytotoxicity at 10 µM is -3.79%. Then `CC1=C(c2ccc(F)cc2)S(=O)(=O)N=C1N1CCc2ccccc21`, with -1.29%; and `COCC(O)CN1CCC(=O)N(CC(=O)C(C)(C)C)Cc2ccccc21` (stereo unspecified), with 6.31%; and `CC(C)CC(=O)N1CC(=O)N(CCc2ccccc2)CC(O)C1` (stereo unspecified), with -6.4%.

As for `CCOC(=O)N1CC(=O)N(Cc2cccc(OC)c2OC)CC(O)C1` (stereo unspecified), the cytotoxicity at 10 µM is -3.66%. In the case of `O=C(Cc1csc(-c2ccccc2F)n1)NCc1cccc(C(=O)O)c1` it was -5.48%. Then `O=C(c1ccccc1F)N1CCN(c2ccc(-n3cccn3)nn2)CC1`, with -18.3%; and `O=S(=O)(C1CC1)N1CCC(Cn2cccn2)CC1`, with -8.29%.

For `O=S(=O)(c1ccccc1Br)N1CCC2(CC1)OCCS2`, the cytotoxicity at 10 µM was -1.86%. In the case of `COCCN(Cc1ccoc1)S(=O)(=O)c1ccc(F)c(C)c1` it was -7.15%. `O=C(NCC1CC1)[C@@H]1C[C@@H]2CCN(Cc3ccccc3)C[C@H]2O1`: the cytotoxicity at 10 µM is 4.21%. For `c1coc(CN2CC[C@@H]3O[C@@H](COCc4ccncc4)CC[C@@H]32)c1`, the cytotoxicity at 10 µM was -155%. Then `COCC1COCCC12CCN(C(=O)Cc1ccc(F)cc1)CC2` (stereo unspecified), with 1.68%; and `Cc1ccc(S(=O)(=O)N2Cc3c(CN(C)C)nn(C)c3C2)cc1`, with 2.32%. `O=C1CCCN1CC1CN(C(=O)C2CCOCC2)Cc2nccn2C1` (stereo unspecified): the cytotoxicity at 10 µM amounted to 3.33%. As to `C[C@H](NC(=O)OC(C)(C)C)c1nnc(S(=O)(=O)Cc2cccc(F)c2)o1`, the cytotoxicity at 10 µM is -6.91%. Regarding `O=C(O)C1CCN(C(=O)Cn2ccc3c(Cl)cccc32)CC1`, the cytotoxicity at 10 µM is -3.91%. `CC(=O)c1cccc(S(=O)(=O)NCCNC(=O)c2snnc2C)c1`: the cytotoxicity at 10 µM was -0.302%. As for `CCn1nccc1CN(C)c1nc(N)nc2c1nc(C)n2C`, the cytotoxicity at 10 µM was -4.83%. Then `CSCc1cccc(S(=O)(=O)NCCO)c1`, with -0.138%. Then `CCOc1ccc2oc(-c3cnn(C)c3C)c(O)c(=O)c2c1`, with 7.72%; and `CS(=O)(=O)N1CCCCC1c1ccc(Nc2cnccn2)nc1` (stereo unspecified), with 6.39%. Then `CN(C)C(=O)c1c[nH]nc1-c1ccc(CNC(=O)c2cnccn2)cc1`, with -0.56%; and `CNc1ncccc1CN1CCN(C)CC(C(=O)N(C)C)C1` (stereo unspecified), with 16.1%. On to `CNC(=O)c1sc2ccccc2c1C1CCN(c2nc(C)cc(C)n2)C1` (stereo unspecified), for which the cytotoxicity at 10 µM stood at 4.93%. Then `CN(C)c1ccc(CC2CCN(c3cnccn3)C2)nn1` (stereo unspecified), with 2.97%.

With `Cc1c(NC(=O)CN2CCC(Oc3cnccn3)CC2)cnn1C`, the cytotoxicity at 10 µM is -4.68%.

With `Cc1noc(C)c1C(=O)N1CCCC1(C)C(=O)NC1CCCC1` (stereo unspecified), the cytotoxicity at 10 µM is -1.33%. In the case of `Cc1nc(Nc2ncccn2)cc(C2CCCN2C)n1` (stereo unspecified), the cytotoxicity at 10 µM was -16.5%. Then `CN(C)C(=O)CN1CCC(c2cncc(-c3cccc(Cl)c3)n2)CC1`, with -33.3%.

Consider `Cc1cc2c(=O)n3c(nc2s1)CCN(C(=O)c1ccn(C)n1)CC3`, for which the cytotoxicity at 10 µM is -9.68%. Then `Cc1cc(N)cc(C2CN(Cc3cc[nH]n3)CCO2)n1` (stereo unspecified), with -29.1%; and `Cc1nc(NC2CCCC2)cc(C2CCN2C(=O)c2cnn(C)c2)n1` (stereo unspecified), with 8.89%.

On to `O=S1(=O)NC2(CCCN(Cc3ccc(F)cc3)C2)COc2ccccc21` (stereo unspecified), for which the cytotoxicity at 10 µM was 7.63%.

For the compound `CC(C)(C)C(O)CN1CCN(Cc2ccc(C#N)cc2)CC1` (stereo unspecified), the cytotoxicity at 10 µM was -8.88%.

Turning to `CCC(=O)N1CCN(C(=O)NCc2c(C)cc(C)cc2C)CC1`, the cytotoxicity at 10 µM stood at 6.12%. As to `CCn1nnnc1-c1cccc(NC(=O)CCn2cc(C)cn2)c1`, the cytotoxicity at 10 µM amounted to 1.66%. Consider `Cc1nc(C(C)NC(=O)NCc2nccn2CC(C)C)cs1` (stereo unspecified), for which the cytotoxicity at 10 µM is -20.7%.

Regarding `CN(C)C(=O)Cc1ccccc1NCc1noc(-c2ccccc2)n1`, the cytotoxicity at 10 µM was determined as 6.95%. Then `Clc1snnc1CN(Cc1cccs1)C1CC1`, with -8.78%; and `CSCC(=O)N1CCOC(c2nc(C(C)(C)C)n[nH]2)C1` (stereo unspecified), with -9.58%; and `Cc1ccc(CNC(=O)COc2ccc3c(c2)OCC3O)cc1` (stereo unspecified), with -5.67%. In the case of `Cc1ccccc1Cn1cnc2oc(C)c(C(=O)O)c2c1=O` it was -1.49%; in that of `COc1ccc(NC(=O)N(C)Cc2ccco2)cn1`, -11.8%.

As for `Cc1ccc(C(=O)Nc2cnn(CC(=O)NC3CCCC3)c2)c(=O)[nH]1`, the cytotoxicity at 10 µM is -4.09%. For `COCC(=O)N(C)Cc1ccc(F)c(F)c1`, the cytotoxicity at 10 µM is -140%. Then `CCCc1n[nH]c(C2CN(C(=O)CCn3cc(C)cn3)CCO2)n1` (stereo unspecified), with 10.3%; and `Cc1ccc(NC(C)C(=O)NCc2cccs2)cc1Cl` (stereo unspecified), with -2.27%. Then `FC(F)(F)CN1CCC(CCNc2ncccn2)CC1`, with -3.94%.

For the compound `Cc1cnn(CCCNC(=O)C2CCCCN2Cc2ccncc2)c1` (stereo unspecified), the cytotoxicity at 10 µM is -7.85%. In the case of `Cc1cnn(CCCNC(=O)C2CCCCN2Cc2cccnc2)c1` (stereo unspecified) it was -8.97%; in that of `C[C@@H]1CN(Cc2ccccc2)CCN1C(=O)NCc1nccs1`, -142%.

For `CC(C)c1ccc(O)c(C(=O)NC2CCN(c3ncccn3)CC2)c1`, the cytotoxicity at 10 µM stood at 9.81%.

Take `COc1nc(C)ccc1CNC(=O)NC(C)Cc1c(C)nn(C)c1C` (stereo unspecified): the cytotoxicity at 10 µM was 8.37%. Then `CCOCC1CCN(C(=O)c2sc(C)cc2OC(F)F)CC1`, with 7.95%. Then `CCN1CCN(C(=O)C(C)SC)CC1` (stereo unspecified), with 11.4%. Then `CCOc1cc(C(=O)O)cc(-c2ccccc2)c1OC`, with -9.88%. Regarding `CN(C)C(=O)c1cccc(NC(=O)N2CCCC(C(F)(F)F)C2)c1` (stereo unspecified), the cytotoxicity at 10 µM came to 6.37%. Then `Cc1cc(CN2CCc3nn(C)c(=O)cc3C2)on1`, with -8.17%. With `Cn1ccnc1CN1C[C@@H](CN2CCCC2)[C@@H](CO)C1`, the cytotoxicity at 10 µM turned out to be 4.34%. In the case of `Cc1cc2ccccc2n1CCC(=O)NCCCc1nnc(N)s1` it was 19.6%; in that of `c1cc(CN2CCC(Cc3noc(C4CC4)n3)CC2)c2c(c1)OCO2`, 7.69%; in that of `O=C(COCc1ccccc1)N1CCCC(OCc2cccnc2)C1` (stereo unspecified), -2.65%.

Consider `Cc1ccc(OC2(C(=O)O)CCN(C(=O)c3cccs3)CC2)cn1`, for which the cytotoxicity at 10 µM came out at 0.92%. `CC(=O)c1cc(CC(=O)NCc2cccc(F)c2F)cs1`: the cytotoxicity at 10 µM is 2.95%. In the case of `CN(Cc1cnc(N)nc1)C(=O)c1coc(COc2cccc(F)c2)n1` it was 0.998%. Consider `CC(C)n1ccnc1C1CCCN(c2cncc(N(C)C)n2)C1` (stereo unspecified), for which the cytotoxicity at 10 µM worked out at 10.1%.

Regarding `CSCCCNc1nccc(-c2cc(C(=O)O)ccn2)n1`, the cytotoxicity at 10 µM was 3.49%. Consider `CCN(Cc1nc(COC)no1)Cc1cc2ccc(F)cc2[nH]c1=O`, for which the cytotoxicity at 10 µM stood at 2.03%. Then `CCn1c(C)cc(C(=O)N2C[C@@H](C(=O)O)[C@H](c3ccccc3C)C2)c1C`, with -7.71%. Then `CCn1c(CC2CCN(S(=O)(=O)N3CCCCC3)CC2)nn(C)c1=O`, with 1.58%; and `Cc1cccnc1C(Nc1nccc(C2CCCC2)n1)C1CC1` (stereo unspecified), with -121%. For the compound `COCCc1noc(Cn2ccc3ccccc3c2=O)n1`, the cytotoxicity at 10 µM stood at 0.0869%. As to `O=C1CCC2(CCNCC2)CN1Cc1nncn1CCc1ccccc1`, the cytotoxicity at 10 µM is -10.1%. In the case of `CN(Cc1n[nH]c2c1CCC2)C(=O)CCc1cc2n(n1)CCCNC2` it was -0.861%; in that of `CN(C)C(=O)N1CCN(Cc2nc3ccccc3[nH]2)[C@H]2CS(=O)(=O)C[C@H]21`, -150%; in that of `COc1ccc([C@@H]2CN(C(=O)CCC(F)(F)F)C[C@H]2NC(C)=O)cc1`, 2.12%. As to `CC(=O)N1CCN(CC2CCOc3ccccc3C2)CC1` (stereo unspecified), the cytotoxicity at 10 µM is 7.68%. `Cc1ccc2cc(CNCCCN3CCOCC3)c(=O)[nH]c2c1`: the cytotoxicity at 10 µM is -0.336%. In the case of `CC(=O)Nc1nc(CN2CCCCC2Cn2cncn2)cs1` (stereo unspecified) it was 1.12%. In the case of `CCN(CCCNCc1c(C)nn(C)c1N(C)C)S(C)(=O)=O` it was -6.89%. In the case of `CC(O)CN1CCC(CNCc2ccccc2C(F)(F)F)CC1` (stereo unspecified) it was -9.27%. Turning to `O=C(O)[C@@H]1CCCN1c1nccc(Nc2ccccc2)n1`, the cytotoxicity at 10 µM was found to be 12.2%.

Turning to `CCN(CC)Cc1cn2c(n1)CN(C1CCOC1)CC2` (stereo unspecified), the cytotoxicity at 10 µM turned out to be 4.12%. Then `O=C1CC[C@H]2[C@H](CCN2c2ncc(F)cn2)N1c1cccnc1`, with 0.864%; and `COCC(=O)N1CCC2(CC1)COCCN2CCN(C)C`, with -3.28%; and `Cc1ccc(CN2CC[C@H]3OCC[C@@]3(C(=O)N3CCCO3)C2)o1`, with 8.83%. In the case of `CN1CCN(C(=O)NC2CC2)Cc2cccnc21` it was -2.96%; in that of `Cc1ccc(N2CCC3(CCN(C(=O)c4ccccn4)CC3)CC2)nn1`, 0.255%. Then `COc1cc(N2C[C@H]3CN(C(=O)c4cccnc4)C[C@H]3C2)ncn1`, with -141%.

Turning to `c1ccc(CN2CCc3ncnc(C4CC4)c3CC2)cc1`, the cytotoxicity at 10 µM is -156%. In the case of `O=C(C1CC=CC1)N1C[C@@H](OCc2cccnc2)[C@H]2OCCC[C@H]21` it was 2.74%; in that of `CN(C)C(=O)CO[C@H]1CN(Cc2nccs2)[C@@H]2COC[C@H]12`, 5.08%; in that of `Cc1c(Cl)cccc1S(=O)(=O)N1C[C@H]2CC[C@@H](C1)N(C)C2=O`, 3.42%.
